Measurements: the EternaBench riboswitch data

System: MS2 coat protein
Assay: apparent Kd, MS2 coat protein; higher = weaker binding; RNA-MaP array; FMN 200 µM where present
In short: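 On Illumina sequencing-chip clusters, designs were transcribed by stalled E. coli RNA polymerase and titrated with SNAP-549-labelled MS2 coat protein (0.7 or 1.5 nM, doubling to 3 µM), without and then with constant ligand, in 100 mM Tris-HCl pH 7.5, 80 mM KCl, 4 mM MgCl2, BSA, DTT, yeast tRNA and Tween-20. Apparent Kd is the median of filtered per-cluster curve fits to green signal normalised to red-channel RNA signal and control-cluster median Fmax.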

[1] = designed as: ON switch for flavin mononucleotide, no ligand
[2] = ligand present: flavin mononucleotide, designed as: ON switch for flavin mononucleotide
[3] = designed as: OFF switch for flavin mononucleotide, no ligand
[4] = ligand present: flavin mononucleotide, designed as: OFF switch for flavin mononucleotide

Sequence | apparent Kd [1] | apparent Kd [2] | apparent Kd [3] | apparent Kd [4]
CGCUAUGACAUAGGAUAUUGGUACAUGAGGAUCACCCAUGUCAACCAUGAAGCUCGAUUUGUUGACAAGAAGGAUGUGGUAGCG | 6.65 nM | 7.63 nM | – | –
AUACAUGAGGAUCACCCAUGUUACUGGGUCUUAAUAGAUCGUAGAAGGAUGUUAUUAUUAAUUUCAUAGGAUAUACUAUUUAGU | – | – | 48.3 nM | 32.9 nM
CUGUACAUAGGAUAUAGUUGUUUUUACAUGAGGAUCACCCAUGUUACUCCUCUCUCUCUUCUAGAAGGAUGUUUCU | – | – | 65.8 nM | 50.1 nM
GGAGAUACAUGAGGAUCACCCAUGUAGGAUAUCUAGUAUAUAUAUGGCGAAAGCCAUAUAUAUAUAGAGAAGGGCGUACACACC | – | – | 9 nM | 7.91 nM
GUCGGAAACGACAAAAGUAGCAUAGGAGAAGGUUCAUUAAACAUGAGGAUCACCCAUGUAAUUGGAAAGGAUAUCCUAUGCUAC | 5.04 nM | 5.06 nM | – | –
AAAAAGGCAGGAUAUACAUGAGGAUCACCCAUGUAGUUGACAAAAAAGAGUCAACAGUGUAGAAGGGCCAAAAA | – | – | 19.3 nM | 24.6 nM
UUUCAGUCAGGAUAUCGUUAAUUUAAUUGUUUGUAUUAGUUCGAGAAGGGACAUGAGGAUCACCCAUGUACUCU | – | – | 19.6 nM | 20 nM
UUCUUGGCAGGAUAUGCUCUUUUAGACAUGAGGAUCACCCAUGUGUUUAUUCUUUUUUUUGCAGAAGGGCCUUAAU | – | – | 93.9 nM | 88.8 nM
AAAUAAACUAGCAUAAUAUCCUCACAUGAGGAUCACCCAUGUCAGGAUAUUUGUCCUAAAAGGACAGAGAAGGGACGUGCUAGA | – | – | 5.07 nM | 6.27 nM
UUAGAGAAGGAGGAUAUGCUGUUCUGUCACGUAGCAGAAGGCCUUACAUGAGGAUCACCCAUGUUGAUCCCAGU | – | – | 618 nM | 576 nM
GGUACUCAGAGAGUACCAAUACGAACAUGAGGAUCACCCAUGUAGGAUAUGCUACUCAAAGAGUAGCAGAAGGACAUGUGCCUA | – | – | 14.9 nM | 101 nM
CUGCGACGGUGCACAAGUGGACGGAGAAGGCAGACAUGAGGAUCACCCAUGUGAGCCUGCUAUUCUGAGGAUAUCCGUUCACAC | – | – | 36 nM | 213 nM
CGGCGGGCAGGAUAUACAUGAGGAUCACCCAUGUGUGUCCAUACGCGUGAGUCCUCGUGUAGAAGGGUUUGUUG | – | – | 14.9 nM | 13.4 nM
CAUCUGGUGCAGAAGGGACAUAGGGUCCUUUGGUCGCUAAGUAUCCCACAUGAGGAUCACCCAUGUCAGGAUAUGUAUCUGGAU | – | – | 15.9 nM | 30.1 nM
AUCCGACAUGUAGGAUAUGCGUGGCGAAGCUAUGCAGAAGGACAUGAGGAUCACCCAUGUUUUACCGUCUGCGUACAGACGGUG | – | – | 286 nM | 240 nM
ACCUUACAUGAGGAUCACCCAUGUUAGGAUAUCUCGCCUGCACAAACACAGCGCAGGCAGAGAAGGGACGCGGG | – | – | 28.2 nM | 35 nM
ACUAGAUGAGGAUAUGCAUAUUUUCGUGUUCUUCUAGGUUAACAUGAGGAUCACCCAUGUAGAAGGCGUCUAUC | – | – | 22.2 nM | 39.7 nM
GAGUCACGAAUAAUAAUAAGAUCUACAUGAGGAUCACCCAUGUAGGAUAUGCAGUGGAAUACACUGCAGAAGGACAUACGUGAC | – | – | 14 nM | 17.5 nM
AAUUUACAGCUAGGAUAUACAUGAGGAUCACCCAUGUAACGAUCGGAUCUUAUGAUCGUGUCCGUGUAGAAGGAGCAAAUAAGA | – | – | 6.97 nM | 7.4 nM
AUUGUUAAGGUAGGAUAUAGUAAAAUGAUUUAAUUAGAAGGAUCUCACAUGAGGAUCACCCAUGUAAGAGGAUUACCCAUGUAU | – | – | 14.5 nM | 13.2 nM
UCUUAUUGCAAGGAUAUGCUAUUUAUUUUUUUUGCAGAAGGUGCAACAUGAGGAUCACCCAUGUUUCCGGGCAU | – | – | 19.2 nM | 42.7 nM
CAGGUCUGAGGAUAUCCAUCUUCAUACAUGAGGAUCACCCAUGUUUACCUUUGGGUUUUCGGAGAAGGCAGUUUUU | – | – | 273 nM | 370 nM
GUCAGCUCGUGAGGAUAUACAACACGGCUUCGGCAGUGUAUUAAGAUCACAUGAGGAUCACCCAUGUAGAAGGCACGAGCUGAU | – | – | 13.9 nM | 200 nM
UCAUAAGAACAAGGAUAUCAAUAAAAUAUAAAUGCUACAUGAGGAUCACCCAUGUUUUAGCAUGGUGAGAAGGUGUAUUUACGG | 67.8 nM | 42.5 nM | – | –

Sequence | apparent Kd [1] | apparent Kd [2] | apparent Kd [3] | apparent Kd [4]
GUGUAUAGCCUCGAGGAUAUCCUGUAAUGCACAUGAGGAUCACCCAUGUAUGAGCGAGUUUUUUGGGAGAAGGCGAGUUAUCGGU | 26.6 nM | 16.9 nM | – | –
UUCUUACGAGGAUAUCGAUUGUGGUACAUGAGGAUCACCCAUGUAUGUGAUAUUGUAUUUCGAGAAGGCGUUCAGU | – | – | 26.4 nM | 24.1 nM
GGAUAGGACAGAGGAUAUACGUGCUAGAGAUACUAGCAAACUUUCCUCACAUGAGGAUCACCCAUGUAGAAGGCUGUCCUAUCG | – | – | 21.1 nM | 483 nM
AGCUGGUGACAGCAUCCAUCAUAACAUGAGGAUCACCCAUGUAGAAGGCUGUACGGUUACCGUACAGAGGAUAUACAAUGAUGG | – | – | 7.4 nM | 7.32 nM
UAUAUAUAGUAAGGAUAUGUAUUAAUUAUAUAAACAGAAGGUACUGACAUGAGGAUCACCCAUGUUUUAGUGUGGGCAUGUAGA | – | – | 81.5 nM | 122 nM
AAAAGACAUGAGGAUCACCCAUGUCAAAACGUGGGAGGAUAUGUAUGGAAACCAGACUGUACAGAAGGCCUCUGUC | 41.7 nM | 131 nM | – | –
GCUGACGAUGUAGGAUAUCUCGACGAUAAGUCGAGAGAAGGACAUGAGGAUCACCCAUGUAAACUCGCGUCAGCGAGGAAACUC | – | – | 17.9 nM | 20.1 nM
CCAUACCGAGGAUAUACAUGAGGAUCACCCAUGUCAAAACCACGUGUACGGCGGUCUUGUAGAAGGCGGAAAUA | – | – | 11 nM | 16 nM
AGCUGUGGCCGAGGAUAUCUAUCUUCAAUAACCGAAAUAUAAUCGGACAUGAGGAUCACCCAUGUAGAGAAGGCGGUCUCAGCA | – | – | 33.6 nM | 84.5 nM
CUAUUCCGAGGAUAUACAUGAGGAUCACCCAUGUCGGGCCUCCGCGUUUCGCGCCUCAGUAGAAGGCGGGUUUC | – | – | 20.4 nM | 25.9 nM
AAUAUGUUGCAGAAGGUUAUUUUUAUAACGAUCCAUGUGACAUGAGGAUCACCCAUGUAAUUGAUGAAGGAUAUGCAAUAUAUU | – | – | 6.72 nM | 6.45 nM
CCGUAAUAUGGAGGAUAUGGAGCCUUAUUGGCUCCAGAAGGUCAUAAAACAUGAGGAUCACCCAUGUCGGCGGUCAAUAGACCG | 55.7 nM | 20.5 nM | – | –
UUGGACGUCGUAGGAUAUGUAGGAUAUUCCUACAUGAGGAUCACCCAUGUUGACAUGGAAGAAGGACAGAAGGAAGAUGUCCAU | 776 nM | 13.9 nM | – | –
UCUGUUUUGCGAGGAUAUCGACCAUUCCUCUUAACAUGAGGAUCACCCAUGUGCUAAUCCUACAACGAGAAGGCGCUCAUACUC | – | – | 250 nM | 348 nM
UUUUUAGCAGGAUAUAUCCACGACUACAUGAGGAUCACCCAUGUGGCCGCUUGAAGUUGUAUAGAAGGGCUUUUUU | – | – | 24.8 nM | 23.4 nM
UUUGCAUGACGAGGAUAUCAUUUAUUUCUUGAUUGAGAAGGCGUUCUUUUUACUACCUAACAUGAGGAUCACCCAUGUGACAGU | 16.1 nM | 12.7 nM | – | –
CGUGCGUAUGUGAGGAUAUGCUGGUCCUUGGAUCGGCAGAAGGCACAUGAGGAUCACCCAUGUGGUGUCGUACA | – | – | 312 nM | 43.2 nM
AUGCCCUGAGGAUAUCUCAUCCCGCACAUGAGGAUCACCCAUGUUCUCCUCCGGGCUCCGAGAGAAGGCAGGCCCA | – | – | 55.6 nM | 87.2 nM
CCAGACGUUGUAGGAUAUCUGAAAGGAAGUGUAAGAGAAGGAUAGUGUCUGUAAAACAUGAGGAUCACCCAUGUGGGCGCAUCC | – | – | 19.6 nM | 61.9 nM
AUCAGCUCGUCAGGAUAUACGUCACUGCGUCAGGAGUGUGGUAAGAUCACAUGAGGAUCACCCAUGUAGAAGGGACGAGCUGAU | – | – | 16.6 nM | 298 nM
CAACUGCAUGUGAGGAUAUGCACCGGCCAAGCCGGGCAGAAGGCACAUGAGGAUCACCCAUGUCAUCCUAUUGC | – | – | 12.6 nM | 27.8 nM
UAUUAUGUCAGAGGAUAUAUAAAUAAAUUUAUAACAUGAGGAUCACCCAUGUACUUUAGUAUGAGGUAGAAGGUUGAUAAGAUA | 45.4 nM | 26.8 nM | – | –
UAAUCACCCUCAUGUACCUGAGGACAUGAGGAUCACCCAUGUAAGGAUAUAGCCAUUAAAUCUAACUAGAAGGUAUAGGUAAUC | – | – | 808 nM | 624 nM
UAGUAGAUCCGAGGAUAUACAAUCCGGAAACGGUACAUGAGGAUCACCCAUGUAGAAGGCGGAUCUACAGGUACUAAAGUACCA | – | – | 5.68 nM | 7.82 nM
